Measurements as given in PubChem BioAssay.
Activity calls are given as the source filed them.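 The calls were made as follows, unless noted: active = inhibition above 20% together with a positive visual image hit; inconclusive = visual image hit but inhibition not above 20%; inactive = no visual image hit.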

Tests used:
[1] = inhibitors of TNFa-induced NFkB p65 translocation, primary screen, imaging, HUVEC, MLSMR starter and 10KST1 sets (AID 438); settings: HUVEC TNFa-induced p65 nuclear translocation; cell count: measured here: nuclei count (cytotoxicity indicator), at 2.08 µM; inhibition: at 2 µM, stronger effect = higher value, 0% TNFa-plus-vehicle, 100% no-TNFa wells;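 also: compound added about 3h40 before a 20 min TNFalpha stimulation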;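 as to inhibition: signal is the nuclear over cytoplasmic p65 intensity ratio per well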
[2] = inhibitors of E-selectin induction by TNFa, primary screen, imaging, HUVEC, immunofluorescence, MLSMR starter and 10KST1 sets (AID 487;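 active = visually confirmed hit in the image check and inhibition above 20%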;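 as to inhibition: signal is fraction of cell area covered by stained E-selectin grains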;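 as to nuclei count: 100% = median nuclei count of all wells on the same plate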); settings: HUVEC TNFalpha-induced E-selectin immunofluorescence imaging, at 2 µM; inhibition: stronger effect = higher value; nuclei count: measured here: cell number, toxicity
[3] = DUSP6 inhibitors restoring Erk phosphorylation by chemical complementation, primary imaging in DUSP6-transfected HeLa (AID 609;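 active = compounds giving at least 50% inhibition in the cell-based MKP-3 phosphatase rescue imaging test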;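 as to inhibition: phospho-Erk level distribution per well compared with pooled transfected vehicle control wells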); settings: HeLa MKP-3 transfected, phospho-Erk imaging KS statistic, at 10 µM, cells stimulated with TPA for 15 min
[4] = target: Dual specificity protein phosphatase 6 (Homo sapiens) (UniProt Q16828); experiment: as above; settings: HeLa MKP-3 transfected, phospho-Erk imaging KS statistic; at 10 µM; stronger effect = higher value; cells stimulated with TPA for 15 min
Dual specificity protein phosphatase 6 (Homo sapiens), sequence (Q16828 whole entry, looked up): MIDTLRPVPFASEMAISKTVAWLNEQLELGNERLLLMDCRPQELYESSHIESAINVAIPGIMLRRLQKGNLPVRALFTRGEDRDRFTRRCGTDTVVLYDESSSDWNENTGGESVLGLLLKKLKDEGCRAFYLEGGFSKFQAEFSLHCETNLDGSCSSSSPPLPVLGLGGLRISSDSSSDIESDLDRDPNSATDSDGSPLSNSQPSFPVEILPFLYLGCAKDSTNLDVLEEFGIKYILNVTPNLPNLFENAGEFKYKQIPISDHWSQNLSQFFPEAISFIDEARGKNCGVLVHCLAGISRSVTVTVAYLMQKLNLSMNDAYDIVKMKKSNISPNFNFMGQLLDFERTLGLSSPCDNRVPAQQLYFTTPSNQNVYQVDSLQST

[5] = target: Voltage-gated potassium channel subunit beta-2 (Rattus norvegicus) (UniProt P62483); experiment: KvBeta enzyme negative modulators, primary screen, biochemical, NADPH fluorescence (AID 622;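 active = fluorescence slope higher than the sample average by over 3 SD, cut at about -0.22 in these data, passing the limit was not always enough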;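 also: slope of raw intensity against log time taken from 70 to 1610 s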); settings: recombinant KvBeta, 4-cyanobenzaldehyde reduction, at 10 µM, stronger effect = higher value
Voltage-gated potassium channel subunit beta-2 (Rattus norvegicus), sequence (P62483 whole entry, looked up): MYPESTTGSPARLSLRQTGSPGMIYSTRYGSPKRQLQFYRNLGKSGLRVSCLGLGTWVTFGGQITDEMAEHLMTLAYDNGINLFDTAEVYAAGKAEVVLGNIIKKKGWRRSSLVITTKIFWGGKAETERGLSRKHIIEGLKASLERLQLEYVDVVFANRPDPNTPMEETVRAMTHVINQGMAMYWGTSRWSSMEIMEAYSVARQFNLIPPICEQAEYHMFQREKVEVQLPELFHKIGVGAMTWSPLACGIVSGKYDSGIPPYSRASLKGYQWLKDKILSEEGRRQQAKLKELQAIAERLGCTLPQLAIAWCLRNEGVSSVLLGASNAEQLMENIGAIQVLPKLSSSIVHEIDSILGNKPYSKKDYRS

[6] = target: Voltage-gated potassium channel subunit beta-2 (Rattus norvegicus) (UniProt P62483); experiment: KvBeta positive modulators, primary screen, biochemical, NADPH fluorescence (AID 623;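 active = NADPH fluorescence slope more negative than the mean of all samples by about 3 SD, 99.7% confidence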;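 also: fluorescence intensity change per second fitted from 20 to 320 s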); settings: Recombinant KvBeta, NADPH fluorescence decrease slope, 10 min; at 10 µM; stronger effect = lower value
[7] = target: Alpha-2C adrenergic receptor (Homo sapiens) (UniProt P18825); experiment: modulators of alpha2C/GIRK thallium flux, primary screen, cell-based, HEK293 alpha2C/GIRK1/2 (AID 624;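 active = fluorescence slope after compound addition differing from the mean of all screened samples at 99.7% confidence, in either direction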;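 also: slope of fluorescence ratio to pre-addition baseline per second over 15 to 24 s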); settings: thallium flux BTC fluorescence, at 10 µM, actives lie on both sides
Alpha-2C adrenergic receptor (Homo sapiens), sequence (P18825 whole entry, looked up): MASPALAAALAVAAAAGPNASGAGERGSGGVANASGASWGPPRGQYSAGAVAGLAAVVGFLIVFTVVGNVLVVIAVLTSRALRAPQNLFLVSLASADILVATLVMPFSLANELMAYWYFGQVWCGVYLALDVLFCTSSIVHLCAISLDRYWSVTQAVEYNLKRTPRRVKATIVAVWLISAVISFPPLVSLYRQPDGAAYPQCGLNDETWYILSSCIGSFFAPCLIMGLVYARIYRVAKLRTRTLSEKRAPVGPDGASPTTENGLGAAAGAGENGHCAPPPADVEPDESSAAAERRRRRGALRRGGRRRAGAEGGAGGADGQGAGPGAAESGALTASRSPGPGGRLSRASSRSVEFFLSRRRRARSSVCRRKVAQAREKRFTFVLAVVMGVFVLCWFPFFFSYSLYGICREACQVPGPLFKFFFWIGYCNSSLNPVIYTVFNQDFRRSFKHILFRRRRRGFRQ

[8] = inhibitors of larval lipid processing in zebrafish, primary screen, whole organism, PED6 fluorescence, gall bladder and intestine (AID 686;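 active = a full or partial loss of lipid-probe fluorescence in the fish gall bladder, intestine or both, judged by eye; inactive = no fluorescence loss, or compound toxic to the fish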;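 also: larvae 5 to 7 days old with five fish per well; signal comes from phospholipase A2 cleavage of quenched PED6 carried via bile; overnight exposure to compound and PED6 before scoring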); settings: Zebrafish larvae PED6 lipid processing, fluorescence scoring; screened at 20 µM (by protocol)
How it was run: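 System: live zebrafish larvae aged 5-7 days, whole organism; measure: graded gall bladder and intestinal fluorescence inhibition per well; incubation: overnight exposure; reagent: ingested quenched lipid PED6 at 100 nM; signal: By-eye fluorescence microscopy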

[9] = inhibitors of Chlamydomonas gravitaxis, primary screen, whole organism, Chlamydomonas reinhardtii, WT vs cilia-less mutant, absorbance, 96-well (AID 463189;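 active = inhibition at or above 50% relative to wild type and mutant plate controls; inactive = inhibition below 50%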;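 also: 0% = wild type cc124 cells in DMSO and 100% = ciliumless bld1 mutant cells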); settings: OD600 absorbance, 2 days, at 10 µM, stronger effect = higher value
[10] = measured here: cell density z-score
[11] = measured here: nuclear c-Myc green intensity z-score
[12] = measured here: nuclear pErk red intensity z-score, stronger effect = higher value

Row | SMILES | cell count [1] | inhibition [1] | inhibition [2] | nuclei count [2] | z-score [3, 10] | z-score [3, 11] | z-score [3, 12] | inhibition [4] | fluorescence slope [5] | NADPH fluorescence slope [6] | slope [7] | outcome [8] | inhibition [9]
1 | COc1ccc(-c2nc3n(c2Br)CCC3)cc1 | 587 | -14.6% (inactive) | -22.2% (inactive) | 162% | 1.1 | 0.741 | -1.03 | 39% (inactive) | -0.503 (inactive) | -2.6e-05 (inactive) | 0.00527 (inactive) | inactive | 49.9% (inactive)
2 | Cc1ccc(S(=O)(=O)c2cc3c(=O)n4ccccc4nc3n(C)c2=N)cc1 | 563 | -16.4% (inactive) | -78% (inactive) | 162% | 0.476 | -0.181 | 0.227 | -16.8% (inactive) | -0.453 (inactive) | -3.3e-05 (inactive) | 0.00439 (inactive) | inactive | 1.37% (inactive)
3 | CCOc1ccc(C2C(C#N)=C(N)SC(N)=C2C#N)cc1OC | 654 | -21.3% (inactive) | 22.8% (inactive) | 177% | 0.539 | -1.2 | 0.0794 | -3.95% (inactive) | -0.291 (inactive) | -3e-05 (inactive) | 0.00675 (inactive) | inactive | 5.29% (inactive)
4 | COc1c(O)ccc2cnn(-c3ccccc3C)c(=O)c12 | 557 | -2.9% (inactive) | -53.4% (inactive) | 180% | -1.01 | 0.966 | 0.382 | 9.61% (inactive) | -0.35 (inactive) | -1.2e-05 (inactive) | 0.00472 (inactive) | inactive | 1.71% (inactive)
5 | Clc1cccc(-c2nn3c(COc4ccccc4)nnc3s2)c1 | 559 | -2.3% (inactive) | -53% (inactive) | 139% | 0.34 | 0.334 | -0.356 | -9.66% (inactive) | -0.412 (inactive) | -0.000153 (inactive) | 0.00768 (inactive) | inactive | -2.6% (inactive)
6 | CCCCCCn1cc(C(=O)O)c(=O)c2ccccc21 | 426 | -5.3% (inactive) | -95% (inactive) | 158% | -1.56 | 1.61 | 1.42 | -7.28% (inactive) | -0.402 (inactive) | -1.4e-06 (inactive) | 0.00525 (inactive) | inactive | -8.24% (inactive)
7 | CC(NC(=O)OC(C)(C)C)C(=O)Oc1ccc2ccc(=O)oc2c1 (stereo unspecified) | 566 | -16.8% (inactive) | -178% (inactive) | 183% | 0.378 | 1.02 | -0.959 | 28.6% (inactive) | -0.0856 (inactive) | -1.3e-05 (inactive) | 0.00547 (inactive) | inactive | 1.2% (inactive)
8 | Cn1c(NCCN2CCCCC2)cc(=O)n(C)c1=O | 625 | 4.3% (inactive) | -24.8% (inactive) | 125% | 1.35 | -0.0759 | -0.233 | -1.12% (inactive) | -0.492 (inactive) | -0.000171 (inactive) | 0.00437 (inactive) | inactive | 9.26% (inactive)
9 | CCOC(=O)c1[nH]c2ccc(OC)cc2c1C | 547 | -3.8% (inactive) | -0.1% (inactive) | 171% | -0.421 | -0.589 | 0.677 | -12.3% (inactive) | -0.361 (inactive) | -2.9e-05 (inactive) | 0.0043 (inactive) | inactive | 1.77% (inactive)
10 | CCN(CC)C(=O)CSC1=C(C#N)C(c2cccs2)C=C(C)N1 (stereo unspecified) | 685 | -20% (inactive) | -137% (inactive) | 171% | -0.342 | -0.599 | 1.19 | -10.6% (inactive) | -0.405 (inactive) | -4.9e-05 (inactive) | 0.00539 (inactive) | inactive | -1.96% (inactive)
11 | O=C(CCC(=O)CCN1CCCCC1)CCN1CCCCC1 | 641 | -2.1% (inactive) | 5.3% (inactive) | 170% | -0.3 | 1.66 | 0.253 | 15.1% (inactive) | -0.506 (inactive) | -0.000129 (inactive) | 0.00498 (inactive) | inactive | 12.4% (inactive)
12 | COc1ccc(Nc2cc(C)nc3ccccc23)cc1 | 467 | -5.2% (inactive) | 36% (inactive) | 118% | 0.29 | 0.934 | -1.53 | 4.72% (inactive) | -0.429 (inactive) | -2.1e-05 (inactive) | 0.00465 (inactive) | inactive | 17.6% (inactive)
13 | Cc1c(/C(O)=C2\C(=O)C(=O)N(CCN(C)C)C2c2cccs2)cnn1-c1ccccc1 (stereo unspecified) | 544 | 1.9% (inactive) | -68.6% (inactive) | 127% | 1.03 | -0.0076 | 0.683 | -5.26% (inactive) | -0.578 (inactive) | -3.3e-05 (inactive) | 0.00515 (inactive) | inactive | -16.4% (inactive)
14 | N#CC12CCCCC1CC1CCCCC1(C#N)N2Cc1ccccn1 (stereo unspecified) | 372 | -4.4% (inactive) | -22.3% (inactive) | 86.1% | 0.309 | 0.731 | -1.95 | -3.98% (inactive) | -0.46 (inactive) | -0.000337 (inactive) | 0.0048 (inactive) | inactive | -3.05% (inactive)
15 | Cn1c(OCc2ccc3c(c2)OCO3)nc2c1c(=O)n(Cc1cccc(Cl)c1)c(=O)n2C | 646 | 5.7% (inactive) | -35.9% (inactive) | 149% | -0.768 | 0.366 | 0.018 | 9.61% (inactive) | -0.484 (inactive) | -0.000102 (inactive) | 0.00957 (inactive) | inactive | 4.63% (inactive)
16 | CC1CC(C(F)(F)F)n2ncnc2N1 (stereo unspecified) | 503 | -3.5% (inactive) | -41.5% (inactive) | 134% | -0.241 | 0.0915 | -0.288 | 13.2% (inactive) | -0.523 (inactive) | -4.4e-05 (inactive) | 0.00582 (inactive) | inactive | 39.7% (inactive)
17 | O=C(CN1C(=O)c2ccccc2S1(=O)=O)c1ccccc1 | 567 | -7.2% (inactive) | 39.2% (inactive) | 193% | 0.246 | 1.04 | -0.287 | 7.73% (inactive) | -0.511 (inactive) | -9e-05 (inactive) | 0.005 (inactive) | inactive | -6.59% (inactive)
18 | CC(=O)N/C(=N/c1nc(C)cc(C)n1)Nc1ccc(NC(C)=O)cc1 | 647 | 3.8% (inactive) | -35% (inactive) | 154% | 1.7 | -1.09 | -1.09 | -1.12% (inactive) | -0.509 (inactive) | -6.6e-05 (inactive) | 0.00481 (inactive) | inactive | 1.67% (inactive)
19 | CC(=O)Oc1ccccc1C1OC(=O)c2ccccc2N1C(C)=O (stereo unspecified) | 435 | -26.4% (inactive) | -136% (inactive) | 171% | -0.279 | -1.25 | -0.306 | 17.7% (inactive) | -0.274 (inactive) | 9.9e-06 (inactive) | 0.00513 (inactive) | inactive | 23.1% (inactive)
20 | O=c1[nH]cnc2cc(-c3ccccc3)sc12 | 526 | -9.9% (inactive) | -20.4% (inactive) | 168% | 0.45 | -1.43 | 0.87 | 21% (inactive) | -0.351 (inactive) | -9.5e-06 (inactive) | 0.00529 (inactive) | inactive | -1.84% (inactive)
21 | N#CC1=C(N)NC(SCc2ccc(F)cc2)=C(C#N)C12CCCCC2 | 614 | -15.5% (inactive) | 24.8% (inactive) | 164% | -0.696 | -0.0167 | -0.195 | 6.04% (inactive) | -0.404 (inactive) | -4.7e-05 (inactive) | 0.0043 (inactive) | inactive | -1.21% (inactive)
22 | CCOC(=O)c1nc(N)c(C(=O)OCC)[nH]1 | 405 | 11.5% (inactive) | -32.3% (inactive) | 94.7% | -0.517 | 1.59 | -0.341 | 18.2% (inactive) | -0.47 (inactive) | -7.9e-05 (inactive) | 0.00468 (inactive) | inactive | -16% (inactive)
23 | Cc1ccc(SCc2nnc(N)s2)cc1 | 580 | -16.4% (inactive) | 29.9% (inactive) | 161% | -0.876 | -0.003 | 0.564 | -15% (inactive) | -0.396 (inactive) | -5.4e-05 (inactive) | 0.00821 (inactive) | inactive | 7.17% (inactive)
24 | COc1ccc(CCNc2nc3c(c(=O)n(C)c(=O)n3C)n2C)cc1OC | 604 | -9.9% (inactive) | -63.1% (inactive) | 146% | 1.46 | -0.0832 | 0.95 | -4.27% (inactive) | -0.425 (inactive) | -6e-05 (inactive) | 0.00693 (inactive) | inactive | -4.62% (inactive)
25 | Cn1c(OCc2ccco2)nc2c1c(=O)n(Cc1ccc(Cl)c(Cl)c1)c(=O)n2C | 642 | -4.4% (inactive) | 12.6% (inactive) | 136% | 1.05 | 0.078 | -0.436 | 0.671% (inactive) | -0.521 (inactive) | -4.1e-05 (inactive) | 0.00511 (inactive) | inactive | -1.38% (inactive)
26 | O=c1[nH]c(CN2CCCCC2)nc2c1C1(CCCCC1)Cc1ccccc1-2 | 374 | -4.7% (inactive) | -4.9% (inactive) | 104% | 0.315 | 0.221 | -1.87 | -4.7% (inactive) | -0.395 (inactive) | 2.4e-05 (inactive) | 0.0066 (inactive) | inactive | -10.4% (inactive)
27 | CCCCOC(=O)CSc1nc(N)c(C#N)c(-c2ccc(OC)cc2)c1C#N | 370 | -0.4% (inactive) | -58.5% (inactive) | 99.4% | -2.23 | 0.0198 | 1.46 | 3.66% (inactive) | -0.52 (inactive) | -6.6e-05 (inactive) | 0.00456 (inactive) | inactive | -17.4% (inactive)
